# Experimental data as given in ChEMBL document CHEMBL1156517, “Targeting thyroid hormone receptor-beta agonists to the liver reduces cholesterol and triglycerides and improves the therapeutic index” (Proc Natl Acad Sci U S A, 2007).
# Active and inactive are the calls of the source. No cut-off for these calls is given here.
# Key:
# Mus musculus [1] = experiment: Reduction in plasma cholesterol level in diet-induced obese C57BL/6 mouse at 3 mg/kg/day, po; type: functional; set-up: scale not given: the % may be the effect or the level left
# How it was run: (§1)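 Male C57BL/6 mice, about 4 weeks old, fed a high-fat diet (60% kcal fat) for about 170 days. Assigned to groups (n = 8) matched for cholesterol and body weight. Dosed orally once daily in 0.5% CMC/1% Lutrol F68 for 2 weeks. Baseline blood taken by tail nick. At end, cardiac-puncture blood used for cholesterol, TGs, glucose and thyroid hormones; liver weighed and hepatic TGs measured.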
# Mus musculus [2] = experiment: Decrease in body weight in diet-induced obese C57BL/6 mouse at 30 mg/kg/day, po; type: functional; set-up: scale not given: the % may be the effect or the level left
# [3] = Clearance in Sprague-Dawley rat at 3 mg/kg, iv; type: ADME, organism-based; set-up: dose 3 mg/kg, route intravenous; details: in vivo
# How it was run: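 Male SD rats received a single i.v. dose. Clearance and other PK parameters came from plasma concentration–time profiles of both the prodrug and the active phosphonate, values reported as mean ± SEM.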
# Rattus norvegicus [4] = experiment: Effect on food intake in Sprague-Dawley rat at 10 mg/kg/day, po after 8 days; type: functional
# Rattus norvegicus [5] = experiment: Effect on fasting blood glucose level in Sprague-Dawley rat at 50 mg/kg/day, po after 8 days by oral glucose tolerance test; type: functional
# Rattus norvegicus [6] = experiment: Effect on fasting blood glucose level in Sprague-Dawley rat at 1 mg/kg/day, po after 8 days by oral glucose tolerance test; type: functional
# Rattus norvegicus [7] = experiment: Effect on type 1 iodothyronine deiodinase mRNA expression in po dosed Sprague-Dawley rat liver; type: functional, organism-based; details: TDE = time-dependent effect
# How it was run: (§2)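 Killed 3, 8 and 24 h post-dose under 2.5% isoflurane. Pituitary and thyroid snap-frozen; liver, heart, soleus, spleen and kidney freeze-clamped. mRNA by quantitative real-time PCR, expressed as fold-change vs vehicle.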
# Mus musculus [8] = experiment: Reduction in blood glucose level in po dosed diet-induced obese C57BL/6 mouse; type: functional, organism-based; how it was run: as §1
# Rattus norvegicus [9] = experiment: Effect on plasma fatty acid level in Sprague-Dawley rat at 50 mg/kg/day, po after 8 days; type: functional
# Rattus norvegicus [10] = experiment: Toxicity in Sprague-Dawley rat assessed as suppression of thyroid hormone axis measured by decrease in total 3,5,3',5'-tetraiodo-L-thyronine level at 30 mg/kg, po after 7 weeks; type: organism-based; set-up: dose 30 mg/kg, route oral; details: in vivo, 1176 h
# Mus musculus [11] = experiment: Decrease in plasma triglyceride level in po dosed diet-induced obese C57BL/6 mouse after 14 days; type: functional; set-up: scale not given: the % may be the effect or the level left
# How it was run: (§3)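 DIO mice were male C57BL/6 fed a 60%-fat (by kcal) diet from about 4 weeks of age for about 170 days. They were grouped (n = 8) to match cholesterol and body weight. Dosing was oral, once daily for 2 weeks, in 0.5% CMC/1% Lutrol F68. At kill, blood was taken by cardiac puncture for plasma TGs. The liver was removed and weighed, and hepatic TGs were measured.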
# Rattus norvegicus [12] = experiment: Effect on plasma insulin level in Sprague-Dawley rat at 50 mg/kg/day, po after 8 days; type: functional
# Rattus norvegicus [13] = experiment: Effect on plasma fatty acid level in Sprague-Dawley rat at 10 mg/kg/day, po after 8 days; type: functional
# [14] = Volume of distribution in Sprague-Dawley rat at 3 mg/kg, iv; type: ADME, organism-based; set-up: dose 3 mg/kg, route intravenous; details: in vivo
# Mus musculus [15] = experiment: Decrease in liver triglyceride level in po dosed diet-induced obese C57BL/6 mouse after 14 days; type: functional; set-up: scale not given: the % may be the effect or the level left; how it was run: as §3
# Mus musculus [16] = experiment: Effect on hepatic LDLR mRNA level in diet-induced obese C57BL/6 mouse at 10 mg/kg, po after 8 hrs by RT-PCR; type: functional
# How it was run: (§4)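 Single oral dose in male DIO mice: C57BL/6 mice, about 4 weeks old at start, fed a 60% fat (by kcal) diet for about 170 days. Hepatic LDLR mRNA read out at early time points (3 and 8 h) after dosing.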
# Rattus norvegicus [17] = experiment: Effect on plasma fatty acid level in Sprague-Dawley rat at 1 mg/kg/day, po after 8 days; type: functional
# Rattus norvegicus [18] = experiment: Effect on body weight in Sprague-Dawley rat at 10 mg/kg/day, po after 8 days; type: functional
# Mus musculus [19] = experiment: Effect on hepatic LDLR mRNA level in wild-type C57BL/6 mouse at 5 mg/kg/day once daily for 7 days; type: functional
# Hepatocyte = experiment: Cmax per10'6 cells in Sprague-Dawley rat hepatocytes at 10 uM; type: ADME, Liver; set-up: dose 10 uM
# How it was run: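 Freshly isolated rat hepatocytes were incubated with compound. Intracellular levels of the active phosphonate were followed over time and expressed per 10⁶ cells, giving Cmax and tmax.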
# Rattus norvegicus [20] = experiment: Effect on SREBP-1c mRNA expression in po dosed Sprague-Dawley rat liver; type: functional, organism-based; details: TDE = time-dependent effect
# [21] = molecular target: Thyroid hormone receptor beta (Homo sapiens, UniProt P10828); experiment: Displacement of [125I]T3 from recombinant thyroid hormone receptor beta expressed in sf9 cells by scintillation proximity assay
# Mus musculus [22] = experiment: Decrease in cholesterol level in wild-type C57BL/6 mouse at 0.5 mg/kg/day once daily for 7 days; type: functional, organism-based
# Rattus norvegicus [23] = experiment: Toxicity in Sprague-Dawley rat assessed as suppression of thyroid hormone axis measured by decrease in serum TSH level at 30 mg/kg, po after 7 weeks; type: organism-based; set-up: dose 30 mg/kg, route oral; details: in vivo, 1176 h
# Rattus norvegicus [24] = experiment: Toxicity in Sprague-Dawley rat assessed as suppression of thyroid hormone axis measured by decrease in TSH-beta mRNA level at 30 mg/kg, po after 7 weeks; type: organism-based; set-up: dose 30 mg/kg, route oral; details: in vivo, 1176 h
# How it was run: (§5)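 Male SD rats (n = 5–6 per group; baseline group n = 8) given vehicle (0.5% CMC/1% Lutrol F68) or drug orally once daily. One group per cohort weighed and killed by decapitation without anesthesia after 1, 2, 4 and 7 weeks. Trunk-blood serum assayed for total/free T3 and T4; TSH by [125I] radioimmunoassay with magnetic separation. Pituitary TSHβ mRNA also measured.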
# [25] = Inhibition of CYP3A in Sprague-Dawley rat liver microsome at 10 uM; type: ADME; details: microsomes
# Mus musculus [26] = experiment: Decrease in liver triglyceride level in diet-induced obese C57BL/6 mouse at 3 mg/kg/day, po after 14 days; type: functional; set-up: scale not given: the % may be the effect or the level left; how it was run: as §3
# [27] = molecular target: Thyroid hormone receptor alpha (Homo sapiens, UniProt P10827); experiment: Displacement of [125I]T3 from recombinant thyroid hormone receptor alpha expressed in sf9 cells by scintillation proximity assay
# Mus musculus [28] = experiment: Decrease in liver weight in po dosed diet-induced obese C57BL/6 mouse after 14 days; type: functional; set-up: scale not given: the % may be the effect or the level left; how it was run: as §3
# Mus musculus [29] = experiment: Effect on hepatic LDLR mRNA level in diet-induced obese C57BL/6 mouse at 10 mg/kg, po after 3 hrs by RT-PCR; type: functional; how it was run: as §4
# Mus musculus [30] = experiment: Decrease in plasma triglyceride level in diet-induced obese C57BL/6 mouse at 3 mg/kg/day, po after 14 days; type: functional; set-up: scale not given: the % may be the effect or the level left; how it was run: as §3
# Mus musculus [31] = experiment: Decrease in cholesterol level in LDLR deficient C57BL/6 mouse at 5 mg/kg/day once daily for 7 days; type: functional, organism-based
# Rattus norvegicus [32] = experiment: Effect on plasma insulin level in Sprague-Dawley rat at 1 mg/kg/day, po after 8 days; type: functional
# Rattus norvegicus [33] = experiment: Effect on body weight in Sprague-Dawley rat at 50 mg/kg/day, po after 8 days; type: functional
# Rattus norvegicus [34] = experiment: Effect on LDLR mRNA expression in po dosed Sprague-Dawley rat liver; type: functional, organism-based; details: TDE = time-dependent effect
# Rattus norvegicus [35] = experiment: Effect on food intake in Sprague-Dawley rat at 1 mg/kg/day, po after 8 days; type: functional
# Mus musculus [36] = experiment: Decrease in cholesterol level in wild-type C57BL/6 mouse at 5 mg/kg/day once daily for 7 days; type: functional, organism-based
# Rattus norvegicus [37] = experiment: Effect on plasma insulin level in Sprague-Dawley rat at 10 mg/kg/day, po after 8 days; type: functional
# Mus musculus [38] = experiment: Decrease in cholesterol level in LDLR deficient C57BL/6 mouse at 0.5 mg/kg/day once daily for 7 days; type: functional, organism-based
# Rattus norvegicus [39] = experiment: Effect on fasting blood glucose level in Sprague-Dawley rat at 10 mg/kg/day, po after 8 days by oral glucose tolerance test; type: functional
# Rattus norvegicus [40] = experiment: Effect on malic enzyme mRNA expression in po dosed Sprague-Dawley rat liver; type: functional, organism-based; details: TDE = time-dependent effect; how it was run: as §2
# Rattus norvegicus [41] = experiment: Effect on body weight in Sprague-Dawley rat at 1 mg/kg/day, po after 8 days; type: functional
# Rattus norvegicus [42] = experiment: Effect on food intake in Sprague-Dawley rat at 50 mg/kg/day, po after 8 days; type: functional
# CYP3A = experiment: (§6) Activity of CYP3A in Sprague-Dawley rat liver microsome; type: ADME; details: Sprague-Dawley, liver microsomes
# [43] = as §6; type: ADME; details: microsomes
# Rattus norvegicus [44] = experiment: Toxicity in Sprague-Dawley rat assessed as suppression of thyroid hormone axis measured by decrease in free 3,5,3',5'-tetraiodo-L-thyronine level at 30 mg/kg, po after 7 weeks; type: organism-based; set-up: dose 30 mg/kg, route oral; details: in vivo, 1176 h; how it was run: as §5
# Rattus norvegicus [45] = species: Rattus norvegicus; experiment: Reduction in plasma cholesterol level in cholesterol fed Sprague-Dawley rat; type: functional
# Rattus norvegicus [46] = experiment: Increase in hepatic LDLR mRNA level in thyroidectomized Sprague-Dawley rat at 5 mg/kg after 24 hrs by RT-PCR relative to control; type: functional
# How it was run: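 Male thyroidectomized SD rats given 5 mg/kg, with a parallel T₃ arm at 0.5 mg/kg. Hepatic LDLR mRNA quantified by quantitative real-time PCR.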
# Mus musculus [47] = experiment: Effect on hepatic LDLR mRNA level in LDLR deficient C57BL/6 mouse at 5 mg/kg/day once daily for 7 days; type: functional
# Mus musculus [48] = experiment: Reduction in plasma cholesterol level in po dosed diet-induced obese C57BL/6 mouse after 2 weeks; type: functional; set-up: scale not given: the % may be the effect or the level left; how it was run: as §1
# Thyroid hormone receptor beta, sequence (P10828 whole entry): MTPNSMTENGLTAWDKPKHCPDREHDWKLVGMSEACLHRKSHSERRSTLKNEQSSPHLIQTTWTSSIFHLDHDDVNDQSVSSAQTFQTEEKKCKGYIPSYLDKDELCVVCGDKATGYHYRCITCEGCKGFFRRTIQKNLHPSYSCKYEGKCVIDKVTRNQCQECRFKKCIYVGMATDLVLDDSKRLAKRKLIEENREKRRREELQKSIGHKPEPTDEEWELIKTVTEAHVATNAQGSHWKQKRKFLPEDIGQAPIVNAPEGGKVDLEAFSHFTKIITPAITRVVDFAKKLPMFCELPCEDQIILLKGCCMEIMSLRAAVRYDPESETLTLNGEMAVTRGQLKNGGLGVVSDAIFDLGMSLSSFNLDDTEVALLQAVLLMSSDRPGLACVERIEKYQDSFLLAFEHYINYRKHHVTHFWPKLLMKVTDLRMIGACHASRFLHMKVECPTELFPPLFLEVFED
# Thyroid hormone receptor alpha, sequence (P10827 whole entry): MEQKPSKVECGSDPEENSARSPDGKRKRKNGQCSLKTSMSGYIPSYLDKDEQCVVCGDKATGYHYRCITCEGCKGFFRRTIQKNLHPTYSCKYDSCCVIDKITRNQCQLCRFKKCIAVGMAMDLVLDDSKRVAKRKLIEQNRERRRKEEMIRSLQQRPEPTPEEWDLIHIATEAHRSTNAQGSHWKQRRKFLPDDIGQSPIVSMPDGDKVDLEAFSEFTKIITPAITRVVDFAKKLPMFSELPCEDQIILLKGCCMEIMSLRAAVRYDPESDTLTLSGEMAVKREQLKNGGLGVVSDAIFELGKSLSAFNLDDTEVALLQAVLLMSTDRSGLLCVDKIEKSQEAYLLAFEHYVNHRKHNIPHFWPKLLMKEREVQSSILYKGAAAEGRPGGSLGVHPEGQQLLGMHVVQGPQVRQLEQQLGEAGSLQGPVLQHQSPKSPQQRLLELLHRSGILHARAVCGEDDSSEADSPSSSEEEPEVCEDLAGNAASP
compound,measurement,setting,value
Cc1cc(OCP2(=O)OCC[C@@H](c3cccc(Cl)c3)O2)cc(C)c1Cc1ccc(O)c(C(C)C)c1 (stereo not given in full) [MB07811],Activity,Mus musculus [1],51%
same,Activity,Mus musculus [2],3%
same,clearance,[3],193 mL/min/kg
same,Activity,Rattus norvegicus [4],14.6%
same,Activity,Rattus norvegicus [5],-0.5 mg/dL
same,Activity,Rattus norvegicus [6],9 mg/dL
same,Activity,Rattus norvegicus [7],tde
same,Activity,Mus musculus [8],Active
same,Activity,Rattus norvegicus [9],0.524 mM
same,Activity,Rattus norvegicus [10],Active
same,Activity,Mus musculus [11],40%
same,Activity,Rattus norvegicus [12],0.402 ng/mL
same,Activity,Rattus norvegicus [13],0.541 mM
same,Vd,[14],14.8 L/kg
same,Activity,Mus musculus [15],42%
same,fold change (FC),Mus musculus [16],2.01
same,Activity,Rattus norvegicus [17],0.454 mM
same,Activity,Rattus norvegicus [18],37.9 g
same,Activity,Mus musculus [19],-31.8%
same,Cmax,Hepatocyte,1.03 nmol
same,Activity,Rattus norvegicus [20],tde
same,Ki,[21],14.6 µM
same,Activity,Mus musculus [22],Active
same,Activity,Rattus norvegicus [23],Active
same,Activity,Rattus norvegicus [24],Active
same,Activity,[25],Not Active
same,Activity,Mus musculus [26],69%
same,Ki,[27],12.5 µM
same,Activity,Mus musculus [28],42%
same,fold change (FC),Mus musculus [29],1.23
same,Activity,Mus musculus [30],38%
same,Activity,Mus musculus [31],inactive
same,Activity,Rattus norvegicus [32],0.424 ng/mL
same,Activity,Rattus norvegicus [33],49.3 g
same,Activity,Rattus norvegicus [34],tde
same,Activity,Rattus norvegicus [35],15.1%
same,Activity,Mus musculus [36],Active
same,Activity,Rattus norvegicus [37],0.342 ng/mL
same,Activity,Mus musculus [38],inactive
same,Activity,Rattus norvegicus [39],11.8 mg/dL
same,Activity,Rattus norvegicus [40],tde
same,Activity,Rattus norvegicus [41],42.8 g
same,Activity,Rattus norvegicus [42],15.6%
same,Km,CYP3A,18.8 µM
same,Vmax,[43],2.74 nmol/min/mg
same,Activity,Rattus norvegicus [44],Active
same,ED50,Rattus norvegicus [45],0.4 mg/kg
same,fold change (FC),Rattus norvegicus [46],21.063
same,Activity,Mus musculus [47],-10.8%
same,Activity,Mus musculus [48],61%
